Test results as given in ChEMBL document CHEMBL1157184, “Hymenoic acid, a novel specific inhibitor of human DNA polymerase lambda from a fungus of Hymenochaetaceae sp” (Bioorg Med Chem, 2008).
Calls of active or inactive are those of the source.

Experiments:
Bos taurus = species: Bos taurus; assay: Inhibition of bovine deoxyribonuclease 1 at 200 uM
In short: (§1)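 Each enzyme (0.05 U) was incubated with 200 μM compound. Activity was expressed as a percentage of the activity without compound (100%). Means ± SEM of four independent experiments.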

[1] = test system: T7 RNA polymerase (Bacteriophage T7); assay: Inhibition of T7 RNA polymerase at 200 uM
[2] = target: DNA polymerase (Drosophila melanogaster) (UniProt Q9GV40); assay: Inhibition of fruit fly DNA polymerase epsilon at 200 uM
DNA polymerase (Drosophila melanogaster), sequence (Q9GV40 as listed by the source): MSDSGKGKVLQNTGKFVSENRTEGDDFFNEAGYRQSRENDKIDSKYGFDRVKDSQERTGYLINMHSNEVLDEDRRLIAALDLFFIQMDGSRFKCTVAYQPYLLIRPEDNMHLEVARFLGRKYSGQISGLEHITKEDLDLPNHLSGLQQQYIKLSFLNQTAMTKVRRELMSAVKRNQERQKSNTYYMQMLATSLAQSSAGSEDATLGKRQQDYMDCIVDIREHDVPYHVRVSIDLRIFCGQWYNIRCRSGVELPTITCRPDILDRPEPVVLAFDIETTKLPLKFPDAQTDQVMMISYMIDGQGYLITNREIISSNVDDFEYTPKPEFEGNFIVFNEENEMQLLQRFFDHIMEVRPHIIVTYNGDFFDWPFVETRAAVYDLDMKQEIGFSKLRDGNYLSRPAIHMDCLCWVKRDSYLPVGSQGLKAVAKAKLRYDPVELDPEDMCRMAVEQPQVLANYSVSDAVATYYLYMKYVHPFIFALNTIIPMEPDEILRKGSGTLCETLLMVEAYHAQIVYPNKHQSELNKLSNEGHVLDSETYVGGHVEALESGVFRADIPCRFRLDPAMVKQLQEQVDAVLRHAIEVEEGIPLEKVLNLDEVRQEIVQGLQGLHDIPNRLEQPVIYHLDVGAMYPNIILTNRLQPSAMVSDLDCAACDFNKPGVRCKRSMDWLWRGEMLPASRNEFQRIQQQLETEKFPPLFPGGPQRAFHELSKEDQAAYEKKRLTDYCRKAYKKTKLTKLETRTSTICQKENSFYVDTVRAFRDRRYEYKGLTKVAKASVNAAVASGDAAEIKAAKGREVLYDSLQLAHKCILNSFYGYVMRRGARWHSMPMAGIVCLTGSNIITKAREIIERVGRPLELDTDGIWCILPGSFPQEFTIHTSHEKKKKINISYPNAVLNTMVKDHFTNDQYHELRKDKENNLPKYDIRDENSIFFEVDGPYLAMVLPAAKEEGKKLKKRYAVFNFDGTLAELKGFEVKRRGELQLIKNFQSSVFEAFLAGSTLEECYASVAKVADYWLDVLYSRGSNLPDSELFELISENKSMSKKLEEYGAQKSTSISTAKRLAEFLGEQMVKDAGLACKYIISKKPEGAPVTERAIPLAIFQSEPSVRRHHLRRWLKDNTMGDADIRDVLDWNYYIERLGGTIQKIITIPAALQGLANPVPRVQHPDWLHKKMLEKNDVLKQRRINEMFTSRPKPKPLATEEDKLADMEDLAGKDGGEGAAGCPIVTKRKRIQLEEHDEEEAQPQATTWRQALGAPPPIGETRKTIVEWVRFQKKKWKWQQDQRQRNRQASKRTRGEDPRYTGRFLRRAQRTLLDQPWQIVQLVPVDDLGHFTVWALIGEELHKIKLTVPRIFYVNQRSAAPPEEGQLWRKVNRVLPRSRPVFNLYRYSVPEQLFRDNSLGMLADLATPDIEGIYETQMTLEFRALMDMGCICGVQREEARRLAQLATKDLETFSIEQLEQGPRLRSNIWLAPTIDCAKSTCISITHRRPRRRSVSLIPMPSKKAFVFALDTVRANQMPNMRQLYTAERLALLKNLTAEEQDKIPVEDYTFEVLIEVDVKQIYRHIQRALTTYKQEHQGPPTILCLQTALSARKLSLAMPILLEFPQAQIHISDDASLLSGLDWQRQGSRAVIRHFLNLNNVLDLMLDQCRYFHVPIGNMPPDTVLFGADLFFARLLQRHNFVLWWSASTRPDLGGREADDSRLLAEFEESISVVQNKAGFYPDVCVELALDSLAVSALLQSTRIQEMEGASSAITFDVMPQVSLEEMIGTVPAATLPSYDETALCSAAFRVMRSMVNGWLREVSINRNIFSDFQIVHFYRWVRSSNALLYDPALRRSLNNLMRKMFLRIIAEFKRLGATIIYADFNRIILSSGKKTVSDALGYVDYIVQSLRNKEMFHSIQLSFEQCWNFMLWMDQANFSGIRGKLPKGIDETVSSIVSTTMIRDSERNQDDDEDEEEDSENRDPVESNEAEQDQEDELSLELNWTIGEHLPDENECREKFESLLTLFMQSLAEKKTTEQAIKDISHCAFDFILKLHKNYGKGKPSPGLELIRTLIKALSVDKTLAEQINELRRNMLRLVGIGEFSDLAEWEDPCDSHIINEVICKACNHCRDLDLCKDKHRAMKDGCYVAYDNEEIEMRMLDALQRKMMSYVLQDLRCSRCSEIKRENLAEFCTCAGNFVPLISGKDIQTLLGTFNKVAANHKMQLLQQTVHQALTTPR
In short: (§2)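 Compound dissolved in DMSO and sonicated 30 s, then held with each polymerase (final 0.05 U) in 50 mM Tris-HCl pH 7.5, 1 mM DTT, 50% glycerol, 0.1 mM EDTA at 0 °C for 10 min. Reaction with poly(dA)/oligo(dT)12-18 and dTTP ran 60 min at 37 °C (Taq at 74 °C). Activity relative to no-compound control; means ± SEM, four independent experiments.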

Mus musculus = species: Mus musculus; assay: Inhibition of mouse inosine 5-monophosphate dehydrogenase type 2 at 200 uM; in short: as §1
[3] = target: DNA polymerase I, thermostable (Thermus aquaticus) (UniProt P19821); assay: Inhibition of Taq polymerase at 200 uM; in short: as §2
DNA polymerase I, thermostable (Thermus aquaticus), sequence (P19821 whole entry): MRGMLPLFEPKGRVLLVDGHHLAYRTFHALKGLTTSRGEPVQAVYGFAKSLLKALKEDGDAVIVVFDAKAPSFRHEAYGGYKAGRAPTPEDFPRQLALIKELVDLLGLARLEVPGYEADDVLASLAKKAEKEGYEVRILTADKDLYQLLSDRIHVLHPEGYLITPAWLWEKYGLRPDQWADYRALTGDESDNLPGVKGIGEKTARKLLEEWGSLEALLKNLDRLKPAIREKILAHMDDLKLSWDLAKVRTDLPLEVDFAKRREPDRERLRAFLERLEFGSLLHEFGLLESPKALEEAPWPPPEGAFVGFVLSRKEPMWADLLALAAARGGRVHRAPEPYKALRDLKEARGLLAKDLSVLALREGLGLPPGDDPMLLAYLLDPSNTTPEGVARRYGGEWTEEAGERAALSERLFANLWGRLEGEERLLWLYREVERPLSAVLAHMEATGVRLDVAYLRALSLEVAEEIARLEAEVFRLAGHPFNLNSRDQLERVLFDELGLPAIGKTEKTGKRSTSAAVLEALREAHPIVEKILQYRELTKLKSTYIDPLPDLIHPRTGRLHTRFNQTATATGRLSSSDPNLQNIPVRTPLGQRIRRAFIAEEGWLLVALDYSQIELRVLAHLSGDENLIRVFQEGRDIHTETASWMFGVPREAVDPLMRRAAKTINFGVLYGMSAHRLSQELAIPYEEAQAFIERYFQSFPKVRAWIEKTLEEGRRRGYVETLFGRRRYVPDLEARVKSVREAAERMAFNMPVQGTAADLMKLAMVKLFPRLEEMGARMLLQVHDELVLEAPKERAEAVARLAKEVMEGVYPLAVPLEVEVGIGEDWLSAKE

[4] = target: T1, DNA polymerase eta (Homo sapiens) (UniProt Q9Y253); assay: Inhibition of human DNA polymerase eta at 200 uM; in short: as §2
T1 sequence (whole entry): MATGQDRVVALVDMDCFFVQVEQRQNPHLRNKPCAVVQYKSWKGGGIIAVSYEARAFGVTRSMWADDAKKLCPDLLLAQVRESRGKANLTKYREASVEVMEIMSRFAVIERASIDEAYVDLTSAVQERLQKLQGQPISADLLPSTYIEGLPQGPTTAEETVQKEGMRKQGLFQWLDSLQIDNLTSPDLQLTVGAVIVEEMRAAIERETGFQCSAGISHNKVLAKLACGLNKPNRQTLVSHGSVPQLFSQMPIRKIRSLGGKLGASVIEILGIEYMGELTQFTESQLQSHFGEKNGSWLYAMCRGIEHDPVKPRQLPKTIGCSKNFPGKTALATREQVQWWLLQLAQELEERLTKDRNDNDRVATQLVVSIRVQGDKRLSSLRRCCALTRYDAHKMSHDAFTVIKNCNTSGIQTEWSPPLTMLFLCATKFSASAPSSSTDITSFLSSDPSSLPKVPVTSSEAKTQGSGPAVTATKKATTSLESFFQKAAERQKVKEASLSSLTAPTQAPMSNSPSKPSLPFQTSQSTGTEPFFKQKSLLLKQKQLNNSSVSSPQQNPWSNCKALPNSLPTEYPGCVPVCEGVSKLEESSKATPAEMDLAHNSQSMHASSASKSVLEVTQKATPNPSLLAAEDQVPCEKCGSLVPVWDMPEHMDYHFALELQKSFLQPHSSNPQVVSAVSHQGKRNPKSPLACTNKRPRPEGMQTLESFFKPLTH

Homo sapiens = species: Homo sapiens; assay: Inhibition of human telomerse at 200 uM; in short: as §1
[5] = target: T2, DNA polymerase alpha subunit B (Bos taurus) (UniProt Q58D13); assay: Inhibition of primase activity of calf polymerase alpha at 200 uM
T2 sequence (whole entry): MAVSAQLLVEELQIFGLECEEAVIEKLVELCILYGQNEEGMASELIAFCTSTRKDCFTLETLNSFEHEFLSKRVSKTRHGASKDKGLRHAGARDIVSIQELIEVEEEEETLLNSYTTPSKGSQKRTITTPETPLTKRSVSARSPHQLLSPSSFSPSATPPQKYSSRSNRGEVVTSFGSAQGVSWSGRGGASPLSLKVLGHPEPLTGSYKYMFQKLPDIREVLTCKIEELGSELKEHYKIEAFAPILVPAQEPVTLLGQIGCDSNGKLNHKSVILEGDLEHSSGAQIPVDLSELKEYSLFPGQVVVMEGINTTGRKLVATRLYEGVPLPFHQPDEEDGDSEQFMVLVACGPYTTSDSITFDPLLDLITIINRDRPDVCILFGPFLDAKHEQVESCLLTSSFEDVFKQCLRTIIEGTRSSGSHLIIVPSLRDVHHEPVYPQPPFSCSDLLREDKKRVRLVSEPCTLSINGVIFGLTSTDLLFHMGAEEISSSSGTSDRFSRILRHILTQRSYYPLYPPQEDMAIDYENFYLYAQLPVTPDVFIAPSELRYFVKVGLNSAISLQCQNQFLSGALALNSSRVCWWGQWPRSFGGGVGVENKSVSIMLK

[6] = target: T3, DNA polymerase iota (Homo sapiens) (UniProt Q9UNA4); assay: Inhibition of human DNA polymerase iota at 200 uM; in short: as §2
T3 sequence (whole entry): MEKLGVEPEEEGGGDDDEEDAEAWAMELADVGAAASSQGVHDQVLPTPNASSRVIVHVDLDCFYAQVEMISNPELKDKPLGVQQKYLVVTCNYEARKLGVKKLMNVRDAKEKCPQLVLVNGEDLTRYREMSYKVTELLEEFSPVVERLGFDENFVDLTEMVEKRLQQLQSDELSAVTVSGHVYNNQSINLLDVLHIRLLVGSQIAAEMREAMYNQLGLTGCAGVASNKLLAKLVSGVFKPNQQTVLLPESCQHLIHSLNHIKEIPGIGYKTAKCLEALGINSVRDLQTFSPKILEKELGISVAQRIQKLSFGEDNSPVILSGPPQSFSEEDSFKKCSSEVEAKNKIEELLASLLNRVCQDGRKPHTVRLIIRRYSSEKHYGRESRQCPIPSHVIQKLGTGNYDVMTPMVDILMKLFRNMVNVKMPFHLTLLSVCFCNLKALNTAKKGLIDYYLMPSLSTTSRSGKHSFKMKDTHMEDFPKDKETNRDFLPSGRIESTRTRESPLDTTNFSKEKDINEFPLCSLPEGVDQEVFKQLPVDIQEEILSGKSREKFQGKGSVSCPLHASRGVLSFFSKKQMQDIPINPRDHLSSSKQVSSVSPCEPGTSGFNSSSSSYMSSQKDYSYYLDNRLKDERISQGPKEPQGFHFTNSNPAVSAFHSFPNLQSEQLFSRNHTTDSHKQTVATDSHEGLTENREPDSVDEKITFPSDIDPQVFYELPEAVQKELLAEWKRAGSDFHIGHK

Measured: Activity

C/C(=C\CC[C@H](C)C(=O)O)[C@H]1CC[C@H](C(=O)O)CC1
inactive: all assays above
